This excerpt belongs to a sample that is enriched for hits.
PTEN del growth: PTEN-deleted cell growth suppression | HCT116 PTEN-null viability, CellTiter-Glo, 60 h; active compounds read low | viability, % at 10 µM | 140,000 compounds, 1.2% hits | AID 827;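 active = viability at or below a set limit, 4 SD under the median of all tested compounds, cut at about 3.7% in these data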;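 also: PTEN knockout HCT116 line with beta catenin targeted HCT116 as companion control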
H69AR inhibit: growth inhibitors of human H69AR lung tumor cells; H69AR lung tumor viability, ATP luminescence, 72 h; active compounds read low; viability, % at 10 µM; 85,000 compounds, 6% hits; AID 598;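 active = viability at or below 40%; inactive = viability above 40%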;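 also: multidrug resistant small cell line overexpressing MRP-1 efflux transporter; 100% = mean luminescence of untreated control wells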
Fibroblast inh: blocks proliferation of human lung fibroblasts; LL 47 human lung fibroblast viability, ATP luminescence; active compounds read low; viability, % at 10 µM; 85,000 compounds, 1.1% hits; AID 719;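 active = viability at or below 50% in the single dose screen; inactive = viability above 50%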;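 also: compound exposure lasted 72 h before the ATP readout; 100% = median luminescence of untreated cell-only wells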
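Material: human LL 47 lung fibroblast cells; quantity: 1,150 cells/well; medium: IMEM plus 15% FBS; doses: 0.1% DMSO in all compound wells; timing: overnight attachment after seeding, then 72 h compound exposure at 37 °C; detection: CellTiter-Glo luminescence; measure: % viability of median cell-only signal; controls: cell-only wells, no compound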
HUVEC prolif 384: blocks proliferation of human endothelial cells; HUVEC proliferation, CellTiter-Glo luminescence, 72 h; active compounds read low; viability, % at 10 µM (by protocol); 86,000 compounds, 1.1% hits;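 active = viability at or below 30%; inactive = viability above 30%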;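 also: 100% = median luminescence of DMSO-only cell control wells on each plate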
bCat KO growth: beta-catenin-lacking colon tumor cell growth suppression. HCT116 beta-catenin knockout viability, CellTiter-Glo, 60 h; active compounds read low. viability, % at 10 µM. 140,000 compounds, 1.5% hits;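 active = viability at or under a set limit, the compound median less 4 SD, cut at about 6% in these data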;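 also: 0% = Hyamine 1622 control at 20 µM and 100% = untreated cell control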
Active calls of the source: *; / = no result given; ! = not active in a repeat.

SMILES	PTEN del growth	H69AR inhibit	Fibroblast inh	HUVEC prolif 384	bCat KO growth
CCC(CO)Nc1ccc([N+](=O)[O-])c2cccnc12 (stereo not drawn)	96	/	/	/	91
CN1C(=O)C(=Cc2ccccc2OCc2ccccc2Cl)C(=O)N(C)C1=O	48	/	/	/	43
CCOC(=O)c1c(NC(=O)c2c(N)n(CCCOC)c3nc4ccccc4nc23)sc2c1CCCC2	15	11*	90	76	4.0*
CCc1cc2c(s1)NC(=O)CN=C2c1cccs1	87	23*	91	79	88
CCN(CC)CCCN=Cc1c(O)n(CCc2ccc(OC)c(OC)c2)c(=O)[nH]c1=O	109	96	97	89	105
Cc1ccc(-n2c(O)c(C=NCc3cccnc3)c(=O)[nH]c2=O)cc1C	107	89	95	86	99
O=C(C1CCC(=O)N1C1CCCCC1)N1CCC2(CC1)OCCO2 (stereo not drawn)	95	84	105	94	97
CC(/C=N/NC(=O)c1n[nH]c2c1CCC2)=C\c1ccccc1	15	23*	46*	36	14
COC(=O)[C@@H]1[C@@H](C(=O)OC)C2(c3ccccc3-c3ccccc32)N(c2ccc(Cl)cc2)N1C#N	1.2*	0.7*	3.3*	2.7*	0.8*
Cc1cccc(N2CCc3c2nc2ccccc2c3N)c1	11	34*!	95	88	11
CCN(CC)c1ccc(N=Cc2c(O)n(-c3cc(OC)ccc3OC)c(=O)[nH]c2=O)cc1	24	52	85	73	3.0*
O=C(O)c1c[nH]c2ccc(S(=O)(=O)N(CCCl)CCCl)cc12	115	103	105	93	96
N#Cc1ccccc1Cn1cc(C(=O)c2cccs2)c2ccccc21	78	90	88	89	87
C[C@H]1CCC[C@H](O)CCCCCc2cc(O)cc(O)c2C(=O)O1	74	32*	85	47	71
CC(C)N1CCC2(CC1)NC(CO)(CO)CO2	92	91	98	88	106
CCCC1=C(C(=O)OCC)C2(C(=O)Nc3ccccc32)C(C#N)=C(N)O1 (stereo not drawn)	86	87	98	97	80
CCCNC(=O)c1c(N)n(Cc2ccc3c(c2)OCO3)c2nc3ccccc3nc12	72	/	/	/	80
O=C(Nc1ccncc1)c1c(O)c2ccccc2n(Cc2ccccc2)c1=O	/	17*	92	99	/
CCOC(=O)c1c(C)n(Cc2ccccc2)c2ccc(OCC(O)CN3C(=O)CNC3=O)cc12 (stereo not drawn)	92	27*	102	86	92
Cc1sc2nc(COC(=O)Cc3ccccc3)[nH]c(=O)c2c1C	99	88	104	100	94
Cc1ccc(-n2c(O)c(C=Nc3ccccc3N)c(=O)[nH]c2=O)cc1C	73	13*	110	99	78
CCCCNC(=O)c1c(N)n(Cc2ccc3c(c2)OCO3)c2nc3ccccc3nc12	35	5.1*	60	41	34
COC(=O)C[C@]1(C(=O)OC)CN(C#N)N(c2ccc(Cl)cc2)C12c1ccccc1-c1ccccc12	1.2*	0.6*	5.2*	2.4*	0.4*
CCC(C)n1c(O)c(C=Nc2cccc(C(F)(F)F)c2)c(=O)[nH]c1=S (stereo not drawn)	96	/	/	/	85
COCCOC(=O)c1c(C)oc2ccc(OC(=O)N(C)C)cc12	89	79	98	95	78
SMILES	PTEN del growth	H69AR inhibit	Fibroblast inh	HUVEC prolif 384	bCat KO growth
CCCCn1c(=O)c(C(=O)Nc2cnccn2)c(O)c2ccccc21	46	14*	48*	73	54
CCCCCCn1c(N)c(C(=O)NCCN2CCOCC2)c2nc3ccccc3nc21	1.4*	1.5*	73	28*	27
CNCCc1nc(N)n[nH]1	102	82	104	91	92
CCCCn1c(=O)c(C(=O)Nc2nc3ccccc3[nH]2)c(O)c2ccccc21	/	8.5*	85	100	/
CCCCn1c(N)c(C(=O)NCCN2CCOCC2)c2nc3ccccc3nc21	71	57	93	65	74
COc1ccc(-n2c(O)c(/C=C/C=Nc3ccccc3)c(=O)[nH]c2=O)cc1	96	/	/	/	98
CNC(C(=O)c1ccccc1)C(OC)c1ccc(C)cc1 (stereo not drawn)	93	/	/	/	92
COC(=O)c1cc(C(O)(C(=O)OC)C(F)(F)F)c(/N=C/N(C)C)s1 (stereo not drawn)	107	99	95	96	108
Fc1ccc2c(c1)nnn2C1CCN(Cc2c(Cl)cccc2Cl)CC1	72	88	96	89	83
CCCCCc1nc2ccccc2c(=O)n1-c1ccccc1[N+](=O)[O-]	72	/	/	/	80
CCOc1cccc(OCC)c2c(C)[n+](CC3CCCO3)c(C)c1-2 (stereo not drawn)	108	32*	104	95	96
Nc1c(C(=O)NCc2ccco2)c2nc3ccccc3nc2n1CCN1CCOCC1	34	39*	94	70	52
COc1cc(/C=C(/C)[N+](=O)[O-])ccc1OCc1ccccc1Cl	1.2*	/	/	/	1.6*
O=C(Nc1cccc(Cl)c1)c1c(O)c2c(n(Cc3ccccc3)c1=O)CCCC2	88	/	/	/	83
CN(C)C(=O)On1c(-c2ccccc2)nc2ccc(Cl)cc21	82	38*	90	98	89
CCCCCc1nc2c(c(=O)c3ccccc3n2C)c(=O)n1C1CCCCCC1	1.6*	/	/	/	1.5*
Cc1c(NC(=O)C(C)OC(=O)Cc2ccccc2)c(=O)n(-c2ccccc2)n1C (stereo not drawn)	94	/	/	/	98
CCCCCn1c(N)c(C(=O)NCCN2CCOCC2)c2nc3ccccc3nc21	46	30*	82	55	53
CCCCOCCCn1c(N)c(C(=O)OCCOC)c2nc3ccccc3nc21	74	59	111	89	67
CC(C)OCCCNC(=O)c1c(N)n(Cc2cccs2)c2nc3ccccc3nc12	14	98	81	35	32
CCCCn1c(=O)c(C(=O)Nc2ccsc2C(=O)OC)c(O)c2ccccc21	3.1*	/	/	/	3.2*
Nc1ccccc1C(=O)OCC(=O)N1CCc2ccccc21	96	90	108	89	114
CCCCCCn1c(=O)c(C(=O)Nc2ccncc2)c(O)c2ccccc21	/	12*	55	63	/
